# ERAP1 HTS inh: human ERAP1 aminopeptidase inhibitors, primary screen, biochemical, single point, plate reader; Endoplasmic reticulum aminopeptidase 1 (Homo sapiens), Q9NZ08; recombinant ERAP1, Leu-AMC fluorescence, 60 min; inhibition, % at 10.7 µM; actives 0.15% (n = 340,000); AID 652197, 2013;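 active means mean replicate inhibition of at least 30%, or all replicates individually reaching that 30% level; inactive means mean below 30% and not every replicate reaching it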;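 further: 0% = neutral control wells and 100% = L-leucinethiol positive control wells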
# FN deposition inh: inhibitors of fibronectin matrix deposition, primary screen, AH1F cells, Alexa488-fibronectin fluorescence, plate reader; AH1F fibroblasts, overnight; inhibition, % at 12.6 µM; actives 0.086% (n = 350,000); AID 743247, 2014;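 active means mean inhibition across replicates of 30% or more, regardless of how many single replicates reach that level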;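 further: positive control wells lacked labelled fibronectin entirely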
#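 Material: AH1F fibroblast monolayer depositing Alexa488-labelled fibronectin into matrix / Amount: 10000 AH1F cells per well / Signal: fluorescence 485/525 nm / Medium: DMEM, 2% serum / Compound: single dose, pinned / Incubation: 1 h cell adhesion before compound, then overnight fibronectin incubation / Reagent: Alexa488-FN, 24 nM final / Read-out: inhibition of fibronectin deposition signal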
# SIRT5 block: SIRT5 desuccinylase inhibitors, primary screen, biochemical, fluorescence imaging, single point, set 5; inhibition, % at 15 µM; NAD-dependent protein deacylase sirtuin-5, mitochondrial (Homo sapiens), Q9NXA8; Purified SirT5, succinyl-peptide AMC, trypsin-coupled fluorescence; AID 652115, 2013; actives 1.1% (n = 330,000); in the data active means inhibition above about 15%
# PGC1a acetyl inh: inhibitors of PGC1a acetylation signal, primary screen, cell-based, U2OS, AlphaScreen, inhibitor mode | inhibition, % at 15.6 µM | AlphaScreen anti-acetyl-lysine; with virally co-expressed GCN5 acetyltransferase | actives 0.17% (n = 350,000);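 active means every replicate shows inhibition of at least 40%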;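 further: 0% = neutral control wells and 100% = positive control wells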
# FGF22 binding: binders of human FGF22 protein, primary screen, FGF22 synaptogenesis inhibitor project, biophysical, thermal shift, single point; Fibroblast growth factor 22 (Homo sapiens), Q9HCT0; recombinant FGF22 thermal shift, SYPRO orange fluorescence; percent of sucrose octasulfate shift, DMSO zero; activity (Tm shift, normalised), % at 9.99 µM; actives 1.5% (n = 340,000); AID 651658, 2012;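 active means mean Tm shift, scaled 0 neutral to 100 positive control, at about 1.3% or above, every replicate too, limit read from the data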
# * marks the source's active call; other numbers are inactive results; nt = no result given. Sampled rows, rich in hits. Any-hit rate of the full collection: about 2.2%.
SMILES,ERAP1 HTS inh,FN deposition inh,SIRT5 block,PGC1a acetyl inh,FGF22 binding
C[C@@H]1CN([C@@H](C)CO)C(=O)c2cc(NC(=O)CCC(F)(F)F)ccc2O[C@@H](C)CCCCO[C@H]1CN(C)C(=O)Nc1cccc2ccccc12,nt,4,nt,-38,0
Cc1ccc(S(=O)(=O)N2CCOCC2)cc1-c1n[nH]c(=S)n1-c1ccccc1,46*,0,0,nt,0
O=C(C[C@@H]1CC[C@H](NC(=O)Nc2cccc(F)c2)[C@@H](CO)O1)NCC1CC1,0,-11,1,3,0
O=C(Nc1nc2ccccc2n1CCN1CCOCC1)c1ccc(COc2ccccc2Br)o1,2,4,-5,nt,43*
CN(C)/C=C/C(=O)c1ccc(Cl)c([N+](=O)[O-])c1,-1,4,17*,0,43
CC(=O)OCC1=C(C(=O)O)N2C(=O)C(NC(=O)CCn3nc(C(F)(F)F)c(Br)c3C3CC3)C2SC1 (stereo not given),-3,1,7,-5,0
COc1cc(C(=O)Nc2ccc(C)cc2C(NCC(=O)NN)c2ccccc2)cc(OC)c1OC (stereo not given),-2,2,19*,-7,0
C[C@H]1CN([C@@H](C)CO)C(=O)c2ccccc2-c2ccccc2CO[C@H]1CN(C)Cc1ccccc1C(F)(F)F,10,8,17*,-6,-1
C[C@H]1CN([C@@H](C)CO)C(=O)c2cc(C#CC3(O)CCCC3)cnc2O[C@H]1CN(C)C(=O)CC1CC1,-2,0,-3,7,1
Cc1c(C(=O)N2CCOCC2)c(S(=O)(=O)Nc2ccccc2)c(C)n1C,7,-14,19*,7,0
C[C@H](CO)N1C[C@H](C)[C@H](CN(C)C(=O)Cc2ccccc2)Oc2cc(C#CC3(O)CCCC3)ccc2S1(=O)=O,1,nt,-1,-17,0
COc1ccc(CCN2C(=O)CS/C2=N\NC(=O)c2cccs2)cc1OC,0,-12,0,nt,44*
CCN(CC)c1ccc(CNc2nc3ccccc3n2C)cc1,-2,1,-6,-11,43*
COc1ccccc1OCCSc1nc2ccccc2n1CC(O)CO (stereo not given),2,-6,18*,5,0
CC(=O)N(C)C[C@@H]1Oc2ncc(-c3ccc(C)cc3)cc2C(=O)N([C@@H](C)CO)C[C@H]1C,2,nt,-9,1,0
Cc1ccc2cc(CN(CC3CCCO3)C(=S)NCc3ccco3)c(=O)[nH]c2c1 (stereo not given),0,2,-3,9,0
C[C@H]1CN([C@@H](C)CO)C(=O)c2cc(-c3ccccc3)cnc2O[C@H]1CN(C)C(=O)c1cccc(F)c1,nt,-2,nt,3,nt
Cc1noc(C)c1NC(=O)N(C)C[C@@H]1OCCCC[C@@H](C)Oc2ccc(NC(=O)c3ccccc3)cc2C(=O)N([C@@H](C)CO)C[C@H]1C,5,-7,2,-1,nt
C[C@@H]1CN([C@@H](C)CO)C(=O)c2cc(NS(=O)(=O)c3cccs3)ccc2O[C@@H]1CN(C)Cc1ccncc1,nt,nt,-1,-1,0
Cc1cccc(/C=C/C(=O)c2ccc(NC3=NCCCS3)cc2)c1,35*,8,-3,nt,0
C[C@H]1CN([C@@H](C)CO)C(=O)c2ccccc2-c2ccccc2CO[C@@H]1CN(C)C(=O)Nc1ccccc1C(F)(F)F,-2,5,21*,3,0
COCCNC(=O)c1cc2c(c(-c3cccc(-c4cccc(F)c4)c3)n1)[C@H](CCO)N(S(=O)C(C)(C)C)C2 (stereo not given in full),0,10,36*,-6,0
Cc1ccc(N=C2c3ccccc3C(=O)C2[N+](=O)[O-])cc1C (stereo not given),1,-4,2,nt,43*
Cc1noc(C)c1S(=O)(=O)Nc1ccc2c(c1)C(=O)N([C@H](C)CO)C[C@H](C)[C@H](CN(C)C(=O)Nc1ccccc1)O2,-6,nt,3,-1,0
COc1ccc(/C=N/NC(=O)c2ccco2)cc1Cn1nc(C)cc1C,-2,5,34*,nt,0
SMILES,ERAP1 HTS inh,FN deposition inh,SIRT5 block,PGC1a acetyl inh,FGF22 binding
COc1ccccc1-c1cnc2c(c1)C(=O)N([C@H](C)CO)C[C@H](C)[C@@H](CN(C)C(=O)c1cccnc1)O2,-3,nt,-3,-13,0
CC(C)COC(=O)OCN1C(=O)CN(CCN2CC(=O)N(COC(=O)OCC(C)C)C(=O)C2)CC1=O,-2,2,-4,4,0
CCOC(=O)N(C)C[C@H]1OCc2cn(nn2)CCCC(=O)N([C@H](C)CO)C[C@H]1C,-2,-12,17*,7,0
CCCN1[C@@H]2Cn3c(ccc(C4=CCCC4)c3=O)[C@H]1[C@@H](C(=O)N(C)C)[C@@H]2CO,1,nt,-4,8,0
Cc1noc(C)c1NC(=O)Nc1ccc2c(c1)C(=O)N([C@@H](C)CO)C[C@H](C)[C@@H](CN(C)Cc1ccc(Oc3ccccc3)cc1)O2,0,nt,-5,4,0
CO[C@H](CN(C)C(=O)c1cnccn1)[C@H](C)CN([C@H](C)CO)S(=O)(=O)c1ccc(Cl)cc1,0,8,-4,4,0
COc1ccc(Nc2c3c(nc4ccc(C)cc24)CCC3)cc1,3,-4,25*,-8,0
COc1ccc(NC(=O)N(C)C[C@@H]2Oc3ccc(N(C)C)cc3C(=O)N([C@H](C)CO)C[C@H]2C)cc1,3,-1,4,3,0
NC(=O)COC(=O)CC12CC3CC(CC(C3)C1)C2,nt,-2,7,nt,0
C[C@H](CO)N1C[C@H](C)[C@H](CN(C)Cc2ccccc2C(F)(F)F)OCc2ccccc2-c2ccccc2C1=O,-1,-12,12,-4,-1
CCCc1cn(CC[C@@H]2CC[C@@H](NS(=O)(=O)c3ccccc3Cl)[C@H](CO)O2)nn1,2,-22,1,2,0
O=C(C[C@@H]1C[C@H]2c3cc(NC(=O)C4CCC4)ccc3O[C@H]2[C@H](CO)O1)NCc1ccc(-c2ccccc2)cc1,0,-17,25*,-16,0
CCOC(=O)c1c(CS(=O)(=O)c2ccccc2)n(C)c2cc(Br)c(O)cc12,2,2,18*,-20,0
COc1ccc(S(=O)(=O)Nc2ccc3c(c2)C(=O)N([C@H](C)CO)C[C@@H](C)[C@H](CN(C)S(=O)(=O)c2ccccc2)OCCCC[C@H](C)O3)cc1,1,nt,25*,-6,-1
CCCCN1CC(COCc2ccccc2)Oc2cccc(N3CCCC3)c2S1(=O)=O (stereo not given),3,-9,nt,-1,43*
CCCN1[C@@H]2c3ccc(C4=CCCCC4)c(=O)n3C[C@H]1[C@H](CO)[C@H]2C(=O)N1CCc2ccccc2C1,-3,nt,-9,nt,0
Cc1ccccc1-c1ccc([C@@H]2[C@H]3CN(C(=O)Cc4ccccn4)CC(=O)N3[C@H]2CO)cc1,2,nt,-2,3,1
Cc1[nH]c2ccccc2c1N=Nc1ccc(F)cc1,4,4,nt,-18,0

# Screening results (PubChem BioAssay)
